Assay results taken from ChEMBL document CHEMBL3259639, “RE12 derivatives displaying Vaccinia H1-related phosphatase (VHR) inhibition in the presence of detergent and their anti-proliferative activity against HeLa cells” (Bioorg Med Chem, 2014).
The source made the active and inactive calls. No cut-off for these calls is given here.

Experiments:
HeLa [1] = experiment: Antiproliferative activity against human HeLa cells after 48 hrs incubation by Alamar Blue assay; format: functional, cell-based
Outline: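 HeLa cells seeded at 3 x 10^3 cells/well, exposed to compounds for 48 h; Alamar Blue then added and incubated 3 h at 37 °C, 5% CO2; fluorescence read at 530 nm excitation/590 nm emission. IC50 taken from sigmoid dose-response curve.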

HeLa [2] = experiment: Antiproliferative activity against human HeLa cells at 30 uM after 48 hrs incubation by Alamar Blue assay; format: functional, cell-based
Outline: (§1)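 HeLa cells plated at 3 x 10^3 cells/well, treated 48 h at a single concentration (20 or 30 µM as per line); viability by Alamar Blue added for 3 h at 37 °C, 5% CO2, fluorescence at 530 nm ex/590 nm em; percent inhibition of proliferation.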

HeLa [3] = experiment: Antiproliferative activity against human HeLa cells at 20 uM after 48 hrs incubation by Alamar Blue assay; format: functional, cell-based; outline: as §1
[4] = target: T1, Dual specificity protein phosphatase 3 (Homo sapiens, UniProt P51452); experiment: Inhibition of Vaccinia H1-related phosphatase (unknown origin) by fluorescence emission assay
Outline: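 Purified VHR (22 ng) preincubated with or without compound 30 min at 37 °C in 50 mM succinate, 1 mM EDTA, 150 mM NaCl, 1 mM DTT, pH 6.0, 0.001% NP-40; reaction begun with 10 µM O-methylfluorescein phosphate, 10 min at 37 °C; product fluorescence at 485 nm ex/530 nm em; IC50 from sigmoid dose-response curve.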
Target sequence in this assay (P51452 whole entry): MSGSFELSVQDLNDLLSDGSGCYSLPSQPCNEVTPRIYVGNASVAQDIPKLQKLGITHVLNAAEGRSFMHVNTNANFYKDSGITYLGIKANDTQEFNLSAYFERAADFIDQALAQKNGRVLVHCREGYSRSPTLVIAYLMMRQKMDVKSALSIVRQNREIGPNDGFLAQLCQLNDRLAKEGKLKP

[5] = target: T1, Dual specificity protein phosphatase 3; experiment: Inhibition of Vaccinia H1-related phosphatase (unknown origin) by fluorescence emission assay in presence of 0.001% NP-40
Target sequence in this assay (P51452 whole entry): as above

[6] = target: T1, Dual specificity protein phosphatase 3; conditions: 100 uM
Target sequence in this assay (P51452 whole entry, looked up): as the sequence (P51452 whole entry) above

Row | SMILES | inhibition (HeLa [2]) | inhibition (HeLa [3]) | further results
1 | Cc1cccc(CN/C(CCCCc2ccc(OCc3ccccc3Cl)cc2)=C2\C(=O)OC(CO)C2=O)c1 (stereo unspecified) | – | – | IC50 (HeLa [1]): 10.6 µM
2 | Cc1cccc(CN/C(CCCCc2ccc(OCc3ccc(Cl)cc3)cc2)=C2\C(=O)OC(CO)C2=O)c1 (stereo unspecified) | Active | – | –
3 | Cc1cccc(CN/C(CCCCc2ccccc2OCc2ccc(C(F)(F)F)cc2)=C2\C(=O)OC(CO)C2=O)c1 (stereo unspecified) | Active | Active | –
4 | Cc1cccc(CN/C(CCCCc2ccccc2OCc2ccccc2Cl)=C2\C(=O)OC(CO)C2=O)c1 (stereo unspecified) | Active | Active | –
5 | Cc1cccc(CN/C(CCCCc2ccccc2OCc2ccc(Cl)cc2)=C2\C(=O)OC(CO)C2=O)c1 (stereo unspecified) | Active | Active | –
6 | CCCCCCCCCCCCCCC/C(NCc1cccc(C)c1)=C1/C(=O)OC(CO)C1=O (stereo unspecified) | Active | Active | IC50 [4]: 1.6 µM; IC50 [5]: > 100 µM; inhibition [6]: inactive
7 | Cc1cccc(CN/C(CCCCc2cccc(OCc3cccc(Cl)c3)c2)=C2\C(=O)OC(CO)C2=O)c1 (stereo unspecified) | Active | Active | –
8 | Cc1cccc(CN/C(CCCCc2cccc(OCc3ccc(Cl)cc3)c2)=C2\C(=O)OC(CO)C2=O)c1 (stereo unspecified) | Active | Active | –
9 | Cc1cccc(CN/C(CCCCc2ccccc2OCc2ccc([N+](=O)[O-])cc2)=C2\C(=O)OC(CO)C2=O)c1 (stereo unspecified) | Active | Active | –
10 | Cc1cccc(CN/C(CCCCc2cccc(OCc3ccccc3Cl)c2)=C2\C(=O)OC(CO)C2=O)c1 (stereo unspecified) | Active | Active | –
11 | Cc1cccc(CN/C(CCCCc2ccc(OCc3cccc(Cl)c3)cc2)=C2\C(=O)OC(CO)C2=O)c1 (stereo unspecified) | – | – | IC50 (HeLa [1]): 7.8 µM
12 | Cc1cccc(CN/C(CCCCc2ccccc2OCc2ccccc2)=C2\C(=O)OC(CO)C2=O)c1 (stereo unspecified) | Active | Active | –
13 | Cc1cccc(CN/C(CCCCc2ccccc2OCc2cccc(Cl)c2)=C2\C(=O)OC(CO)C2=O)c1 (stereo unspecified) | Active | Active | –
